Results reported in ChEMBL document CHEMBL4396914, “Discovery of new azoles with potent activity against Candida spp. and Candida albicans biofilms through virtual screening” (Eur J Med Chem, 2019).
In brackets after ≈: the same amount, converted by molar mass.

Experiments:
[1] = system: Candida albicans; assay: Antifungal activity against azole-susceptible Candida albicans ATCC 90028 assessed as reduction in fungal growth incubated for 48 hrs by broth microdilution method; type: functional; conditions: ATCC 90028, 48 h
In short: (§1)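 CLSI broth microdilution in RPMI 1640 with MOPS at pH 7.0. Inoculum taken from 24-h Sabouraud subcultures, final 0.5-2.5×10^3 cfu/ml. Compounds in DMSO, twofold series 1024-0.125 µg/ml final. Incubated 48 h at 35 °C. MIC is the lowest concentration giving complete inhibition of visible growth. Fluconazole served as the reference.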

[2] = system: Candida parapsilosis; assay: Antifungal activity against azole-susceptible Candida parapsilosis ATCC 90018 assessed as reduction in fungal growth incubated for 48 hrs by broth microdilution method; type: functional; conditions: Lodderomyces parapsilosis, ATCC 90018, 48 h; in short: as §1
[3] = system: Pichia kudriavzevii; assay: Antifungal activity against azole-susceptible Candida krusei ATCC 6258 assessed as reduction in fungal growth incubated for 48 hrs by broth microdilution method; type: functional; conditions: ATCC 6258, 48 h; in short: as §1
[4] = system: Candida tropicalis; assay: Antifungal activity against azole-resistant Candida tropicalis assessed as reduction in fungal growth incubated for 48 hrs by broth microdilution method; type: functional
In short: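 CLSI broth microdilution in RPMI 1640 (glutamine, no bicarbonate) buffered to pH 7.0 with MOPS. Azole-resistant clinical C. tropicalis isolate, stored at -80 °C in glycerol, subcultured twice on Sabouraud dextrose agar. Inoculum from 24-h subcultures, final 0.5 to 2.5×10^3 cfu/ml. Compounds in DMSO, twofold final 1024–0.125 µg/ml. Incubated 35 °C, 48 h. MIC = lowest concentration fully inhibiting visible growth.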

[5] = system: U-937; assay: Cytotoxicity against human U937 cells assessed as cell viability at 0.125 to 32 ug/ml incubated for 24 to 48 hrs by MTT assay; type: cell-based
In short: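 MTT assay on U937 monocytic cells, 4×10³ cells/well, in RPMI-1640 with 10% FBS. Eight concentrations, 0.125-32 µg/ml, DMSO ≤0.32% v/v, each in triplicate. Exposure 24 or 48 h at 37 °C, 5% CO₂, then MTT for 4 h. Formazan dissolved in SDS/DMF, absorbance read at 570 nm. Viability calculated relative to untreated cells.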

[6] = system: Candida albicans; assay: Disruption of Candida albicans SC5314 pre-formed mature biofilm assessed as reduction in biofilm biomass incubated for 24 hrs by spectrophotometry; type: functional
In short: (§2)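 C. albicans SC5314 biofilms grown on a 96-peg lid (Calgary device, MBEC protocol) from 10^6 cfu/ml inoculum for 24 h at 37 °C. Pegs rinsed in 0.9% saline, then challenged 24 h at 35 °C with twofold dilutions, 512-0.5 µg/ml. MBIC: no well turbidity by visual inspection. MBEC: pegs sonicated into RPMI/2% glucose, regrowth overnight, OD 550 nm plus visual turbidity.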

[7] = system: Candida albicans; assay: Antibiofilm activity against Candida albicans SC5314 assessed as inhibition of biofilm formation by turbidity based visual inspection method; type: functional; in short: as §2

SMILES	MIC [1] [µg/mL]	MIC [2] [µg/mL]	MIC [3] [µg/mL]	MIC [4] [µg/mL]	Activity [5]	MBEC [6] [µg/mL]	MBIC [7] [µg/mL]
Cl.O=C(O/N=C(\Cn1ccnc1)c1ccc(Cl)cc1Cl)c1ccc(Cl)cc1	32	32	64	–	–	–	–
O=C(OC(Cn1ccnc1)c1ccc(Cl)cc1Cl)c1ccc(-c2ccc(-c3ccccc3)cc2)cc1 (racemic)	256 (≈ 499 µM)	256 (≈ 499 µM)	256 (≈ 499 µM)	–	–	–	–
Cl.O=C(O/N=C(\Cn1ccnc1)c1ccc(Cl)cc1Cl)c1ccc([N+](=O)[O-])cc1	64	16	64	–	–	–	–
Cl.O=C(OC(Cn1ccnc1)c1ccc(Cl)cc1Cl)c1ccc(N2CCOCC2)cc1 (racemic)	16	32	256	–	–	–	–
Cl.O=C(OC(Cn1ccnc1)c1ccc(Cl)cc1Cl)c1ccc2ccccc2c1 (racemic)	1	1	2	1	Non-Toxic	256	0.5
Cc1ccc(C(=O)O/N=C(\Cn2ccnc2)c2ccc(Cl)cc2Cl)cc1	128 (≈ 330 µM)	256 (≈ 659 µM)	256 (≈ 659 µM)	–	–	–	–
Cl.O=C(OC(Cn1ccnc1)c1ccc(Cl)cc1Cl)c1ccc(C(F)(F)F)cc1 (racemic)	256	256	256	–	–	–	–
O/N=C(\Cn1ccnc1)c1ccc(Cl)cc1Cl	32 (≈ 118 µM)	32 (≈ 118 µM)	256 (≈ 948 µM)	–	–	–	–
COc1ccc(C(=O)OC(Cn2ccnc2)c2ccc(Cl)cc2Cl)cc1.Cl (racemic)	2	1	16	4	–	256	1
Cl.O=C(OC(Cn1ccnc1)c1ccc(Cl)cc1Cl)c1cc2ccccc2[nH]1 (racemic)	0.125	0.25	0.5	1	Non-Toxic	128	2
CC(C)(C)OC(=O)NCCCC(=O)OC(Cn1ccnc1)c1ccc(Cl)cc1Cl.Cl (racemic)	8	16	128	–	–	–	–
Cl.O=C(O/N=C(\Cn1ccnc1)c1ccc(Cl)cc1Cl)c1ccc(-c2ccc(-c3ccccc3)cc2)cc1	128	128	256	–	–	–	–
CSc1ccc(C(=O)OC(Cn2ccnc2)c2ccc(Cl)cc2Cl)cc1.Cl (racemic)	8	16	28	–	–	–	–
OC(Cn1ccnc1)c1ccc(Cl)cc1Cl (centres undefined)	8 (≈ 31.1 µM)	4 (≈ 15.6 µM)	128 (≈ 498 µM)	256 (≈ 996 µM)	–	–	–
O=C(/C=C/c1ccccc1)O/N=C(\Cn1ccnc1)c1ccc(Cl)cc1Cl	2 (≈ 5 µM)	2 (≈ 5 µM)	4 (≈ 9.99 µM)	64 (≈ 160 µM)	–	512	128
Cl.O=C(O/N=C(\Cn1ccnc1)c1ccc(Cl)cc1Cl)c1ccc2ccccc2n1	128	256	256	–	–	–	–
CCc1ccc(C(=O)OC(Cn2ccnc2)c2ccc(Cl)cc2Cl)cc1.Cl (racemic)	256	256	256	–	–	–	–
O=C(Cn1ccnc1)c1ccc(Cl)cc1Cl	128 (≈ 502 µM)	32 (≈ 125 µM)	256 (≈ 1000 µM)	–	–	–	–

SMILES	MIC [1] [µg/mL]	MIC [2] [µg/mL]	MIC [3] [µg/mL]	MIC [4] [µg/mL]	Activity [5]	MBEC [6] [µg/mL]	MBIC [7] [µg/mL]
O=C(O/N=C(\Cn1ccnc1)c1ccc(Cl)cc1Cl)c1ccccc1	32 (≈ 85.5 µM)	32 (≈ 85.5 µM)	32 (≈ 85.5 µM)	–	–	–	–
CSc1ccc(C(=O)O/N=C(\Cn2ccnc2)c2ccc(Cl)cc2Cl)cc1.Cl	2	2	64	16	–	256	2
CCc1ccc(C(=O)O/N=C(\Cn2ccnc2)c2ccc(Cl)cc2Cl)cc1.Cl	128	128	256	8	–	–	–
CC(C)c1ccc(C(=O)OC(Cn2ccnc2)c2ccc(Cl)cc2Cl)cc1.Cl (racemic)	256	128	128	–	–	–	–
C[C@@H]1[C@H](O)[C@@H](C)/C=C/C=C/C=C/C=C/C=C/C=C/C=C/[C@H](O[C@@H]2O[C@H](C)[C@@H](O)[C@H](N)[C@@H]2O)C[C@@H]2O[C@](O)(C[C@@H](O)C[C@@H](O)[C@H](O)CC[C@@H](O)C[C@@H](O)CC(=O)O[C@H]1C)C[C@H](O)[C@H]2C(=O)O [AMPHOTERICIN B]	–	–	–	–	–	256	4
Cl.O=C(O/N=C(\Cn1ccnc1)c1ccc(Cl)cc1Cl)c1cc2ccccc2[nH]1	128	128	256	256	–	–	–
Cl.O=C(O/N=C(\Cn1ccnc1)c1ccc(Cl)cc1Cl)c1ccc2ccccc2c1	256	256	256	–	–	–	–
Cl.O=C(OC(Cn1ccnc1)c1ccc(Cl)cc1Cl)C1CCCC1 (racemic)	1	2	16	8	–	>1024	32
CC(C)(C)c1ccc(C(=O)O/N=C(\Cn2ccnc2)c2ccc(Cl)cc2Cl)cc1	4 (≈ 9.3 µM)	4 (≈ 9.3 µM)	4 (≈ 9.3 µM)	64 (≈ 149 µM)	–	256	128
Cl.O=C(CCC(=O)c1ccccc1)OC(Cn1ccnc1)c1ccc(Cl)cc1Cl (racemic)	16	8	32	–	–	–	–
Cl.O=C(CCCc1ccccc1)OC(Cn1ccnc1)c1ccc(Cl)cc1Cl (racemic)	2	2	8	32	–	64	0.5
O=C(O/N=C(\Cn1ccnc1)c1ccc(Cl)cc1Cl)C1CCCCC1	64 (≈ 168 µM)	64 (≈ 168 µM)	64 (≈ 168 µM)	–	–	–	–
Cl.O=C(O/N=C(\Cn1ccnc1)c1ccc(Cl)cc1Cl)c1ccc(Cl)cc1Cl	64	64	64	–	–	–	–
Cl.N#Cc1ccc(C(=O)OC(Cn2ccnc2)c2ccc(Cl)cc2Cl)cc1 (racemic)	8	4	64	16	–	–	–
OC(Cn1cncn1)(Cn1cncn1)c1ccc(F)cc1F [FLUCONAZOLE]	0.5 (≈ 1.63 µM)	0.5 (≈ 1.63 µM)	32 (≈ 104 µM)	512 (≈ 1670 µM)	–	–	–
Cl.O=C(OC(Cn1ccnc1)c1ccc(Cl)cc1Cl)C1CCCCC1 (racemic)	8	4	32	16	–	–	–
CC(C)c1ccc(C(=O)O/N=C(\Cn2ccnc2)c2ccc(Cl)cc2Cl)cc1.Cl	16	16	32	–	–	–	–
N#Cc1ccc(C(=O)O/N=C(\Cn2ccnc2)c2ccc(Cl)cc2Cl)cc1	128 (≈ 321 µM)	64 (≈ 160 µM)	64 (≈ 160 µM)	–	–	–	–
